b-catenin transl – alters nuclear translocation of beta-catenin in HeLa cells; nuclear translocation activity, % at 5 µM; AID 1665; immunofluorescence imaging; 0.3% of 190,000 active;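 active = nuclear translocation activity above 50% at 5 µM, with a well cell count of 50 or more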;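 also: per-cell ratio of nuclear to cytoplasmic median beta-catenin stain intensity; plate controls were DMSO negative control for no effect and GSK-3 inhibitor IX positive control for full effect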
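Test system: human HeLa cells, endogenous beta-catenin. Times: 24 h compound exposure, 37°C. Measured by: beta-catenin immunofluorescence imaging with DAPI.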
L major viab – inhibitors of Leishmania major promastigote growth. AID 1063. Leishmania major promastigotes, resazurin fluorescence viability. 9% of 200,000 active. inhibition, % at 10 µM; in the data active = inhibition above about 50%;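 also: promastigotes grown with compound for 44 hours at 28 °C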
CHOP inhibitor – inhibitors of CHOP induction in ER stress response. CHO-K1 CHOP-promoter luciferase, tunicamycin-induced, 15-18 h. inhibition, % at 10 µM. 3.8% of 220,000 active;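 active = compounds that reduced the stress-induced luciferase reporter signal by more than about 70% of percent inhibition, limit read from the data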;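 also: 0% = tunicamycin plus vehicle and 100% = wells without tunicamycin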
MT stabilize HCS – microtubule stabilizers in HeLa cells; HeLa tubulin immunostaining HCS, 24 h; share of cells brighter than vehicle mean+2SD; % tubulin-high responders, % at 10 µM; 0.83% of 200,000 active;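 active = plate Z-score above 3 for both tubulin-high and condensed-nucleus cell shares, with cell loss under 80%, at 10 µM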;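 also: anti alpha tubulin signal scored within the nucleus-defined area of each cell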
Autophagy HCS – autophagy modulation, high-content screen | MEF GFP-LC3 puncta imaging; test concentration mostly 10 µM | calls only at 10 µM (by protocol) | 0.98% of 190,000 active | AID 463193;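 active = percentage of spot-positive cells more than 3 SD above its plate mean, without a fluorescence outlier flag or 80% toxicity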;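 also: spot-positive cell cutoff set from DMSO-treated cells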
Dynein cargo inh – dynein cargo transport inhibition. 3617.4 mouse cells, GR-EGFP nuclear translocation imaging; test concentration mostly 20 µM; stimulated with dexamethasone, 1 µM; stronger effect = lower value. z-score, hits read low. 0.47% of 220,000 active. AID 1381;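 active = plate z-score of nuclear minus cytoplasmic receptor signal below a set negative limit, without overly bright fluorescence or cell loss, cut at about -3.5 in these data, passing the limit was not always enough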;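 also: z-score of nuclear minus cytoplasmic ring GR-EGFP intensity difference per well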
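medium = tetracycline-free induction medium containing charcoal-stripped FBS | also added = 1.0 µM final dexamethasone stimulus | schedule = 48 h induction, 1 h compound, 30 min dex at 37 °C | technique = fixed, Hoechst-stained cells imaged at 10x for EGFP | measure = GR-EGFP nuclear translocation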
* = called active by the depositor; i = inactive; / = no result given. Only some compounds are listed: those with a hit (about 12% of all), similar ones and a draw of the others.

SMILES	b-catenin transl	L major viab	CHOP inhibitor	MT stabilize HCS	Autophagy HCS	Dynein cargo inh
COc1ccc(-n2c(SCC3CNC(=O)O3)nnc2-c2ccc(Cl)cc2)cc1 (stereo unspecified)	/	92.4*	6.7	2.6	i	-0.368
CC(=O)Nc1cn(-c2ccccc2)nc1-c1ccccc1	0.0	9.9	0.2	4.3	i	0.241
CCCCOC(=O)c1[nH]c2c(c1C)C(=O)CC(c1cc(OC)c(OC)c(OC)c1)C2 (stereo unspecified)	-0.8	3.4	/	5.8	i	0.395
O=C(Cc1cnn(-c2ccccc2)c1)c1ccc(O)c(O)c1O	/	-9.5	12.8	1.5	i	0.171
CC1CCN(S(=O)(=O)c2ccc(NC(=O)Cc3cccs3)cc2)CC1	-6.2	89.2*	-1.1	1.9	i	1.17
CC1CCCC(NC(=S)NC(=O)c2ccccc2Br)C1C (stereo unspecified)	1.1	-1.2	88.7*	5.4	i	1.54
Cc1ccc(N(Cc2cc(=O)[nH]c3ccccc23)C(=O)c2ccco2)cc1	-2.5	16.0	72.4*	6.3	i	1.36
Cc1ccc(Cl)cc1N1CCN(S(=O)(=O)c2cccc(S(=O)(=O)N3CCCC3)c2)CC1	4.7	60.8*	24.2	4.1	i	0.216
Clc1cc(Cl)cc(CN2CCSCC2)c1	-4.7	/	-1.9	/	/	-1.32
COc1cccc(NC(=O)c2cc(CN3C(=O)c4ccccc4C3=O)ccc2OC)c1	/	88.7*	59.9	3.1	i	3.46
CC(=O)OCC(=O)Nc1ccccc1C	0.2	-2.3	-5.9	1.0	i	0.636
CC1CCN(C(=O)CSc2ccc(-c3ccccc3)nn2)CC1	-1.3	44.1	5.7	2.2	i	-0.751
CCN(Cc1ccccc1)S(=O)(=O)c1cc(C(=O)NC(C)C2CC3CCC2C3)ccc1OC (stereo unspecified)	0.2	84.2*	28.9	4.4	i	0.76
CCc1nnc(NS(=O)(=O)c2ccc(NC(=S)NC(=O)c3ccc(OC)cc3)cc2)s1	-0.2	55.0*	-20.2	2.1	i	0.596
Cc1ccc(Cn2c(SC(C)C(N)=O)nc3ccccc3c2=O)cc1 (stereo unspecified)	5.9	-2.3	-5.3	3.3	i	0.219
CSC1=C(C#N)C(c2ccc3c(c2)OCO3)C2=C(CCCC2=O)N1 (stereo unspecified)	1.2	4.0	18.6	3.7	i	-0.737
O=C(/C=C/Nc1ccccc1Oc1ccccc1)c1ccco1	1.9	77.3*	5.0	1.8	i	-0.77
CCOc1ccc(CCNC(=O)c2cc3ccccn3n2)cc1OCC	/	-1.4	11.2	3.7	i	2.44
CCOC(=O)CSc1nnc([C@H](Cc2ccccc2)NC(=O)OC(C)(C)C)o1	-6.6	-2.2	11.7	2.4	i	0.208
Fc1ccccc1COc1ccc(Br)cc1CNCc1ccncc1	/	99.7*	-2.1	2.1	i	-0.663
CN1CCC2(CCN3CCc4c(oc5ccccc45)C3C2)N(C)C1=O (stereo unspecified)	/	/	-3.6	/	/	/
COc1ccc(NC(=O)CC(c2ccc(F)cc2)c2ccc(OC(C)C)cc2)cc1 (stereo unspecified)	1.1	2.1	25.3	1.1	i	-0.242
COc1ccc(C(CC(=O)NCc2ccco2)c2ccc(F)cc2)cc1 (stereo unspecified)	-3.6	9.2	1.3	3.1	i	0.87
CCn1c(=O)cc(SCC(=O)N2CCN(C3CCCCC3)CC2)c2ccccc21	1.8	51.4*	5.7	3.0	i	1.81
Cc1cccc(Nc2nc(-c3ccc4c(c3)OCCO4)cs2)c1	-0.9	5.9	32.5	18.4*	i	0.461
SMILES	b-catenin transl	L major viab	CHOP inhibitor	MT stabilize HCS	Autophagy HCS	Dynein cargo inh
O=C(C1CCN(C2CCN(C/C=C/c3ccccc3)CC2)CC1)N1CCOCC1	2.0	59.4*	17.8	1.3	i	0.374
Fc1cccc(Nc2ncnc3c2cnn3-c2ccccc2)c1	-2.7	/	41.2	/	/	-0.792
CCN(CC)S(=O)(=O)c1cccc(C(=O)OCC(=O)Nc2ccc3c(c2)c2ccccc2n3CC)c1	-3.5	1.8	13.4	6.2	i	0.261
Oc1ccc(C[C@@H]2CNC(=S)N2CCCCC2CCCCC2)cc1	0.5	20.7	-6.1	5.7	i	-0.856
CCOC(=O)c1c(C)c(-c2ccccc2)n(CC(=O)NCCCN(CC)CC)c1C	-1.7	51.4*	28.3	2.8	i	0.2
CCCC(=O)Nc1nc2ccc(S(=O)(=O)N3CCCCC3)cc2s1	7.2	1.7	/	4.5	i	-0.407
Cc1cc(Cl)ccc1Oc1ncnc2onc(C)c12	-3.9	4.5	7.5	1.7	i	0.781
COc1ccc(-c2cn3cccnc3n2)cc1NC(=O)c1ccc(Br)o1	-0.1	99.2*	85.7*	6.7	i	0.517
Cc1cccc(OCCSc2nc(N)cc(N)n2)c1	0.7	/	1.7	/	/	-0.424
CCN(CC)CCc1c(C)[nH]c(C(=O)OCc2ccccc2)c1C	/	100.1*	29.9	2.0	i	-0.0758
CC(C)NOC(=O)c1ccc(Cl)cc1	-0.1	27.7	17.6	2.5	i	0.431
O=C(NC(=O)c1ccc(F)cc1F)Nc1ccc(Cl)cc1	-0.8	/	-7.3	/	/	-0.502
CCCCCC(=O)N/N=C/c1ccc(N(C)C)cc1	0.2	-4.2	-24.6	2.0	i	1.15
CCn1c(SCC(=O)Nc2ccccc2C)nc2nc3c(cc2c1=O)COC(C)(C)C3	-2.4	/	17.4	/	/	-0.095
CC(C)CNC(=O)COC(=O)c1n[nH]c2ccccc12	0.5	-7.0	12.7	2.8	i	-0.495
Cc1cccc(N2CCN(C(c3ccncc3)c3nnnn3C(C)(C)C)CC2)c1C (stereo unspecified)	-1.9	86.7*	46.0	4.6	i	-0.37
CN(C)c1ccccc1C(=O)c1ccccc1N(C)C	17.1	-5.9	/	54.9*	/	-0.0236
Oc1ccc(NC(=S)N=Nc2c(O)[nH]c3ccccc23)cc1	0.9	1.7	-31.0	2.6	i	-0.985
COc1cc(OC)cc(-c2cc3nc4c(c(N5CCN(c6ncccn6)CC5)n3n2)CCCC4)c1	-4.1	52.2*	15.5	5.8	i	-0.683

Screening data deposited in PubChem by several laboratories.
